Laboratory results: ChEMBL document CHEMBL3232848, “Design and synthesis of high affinity inhibitors of Plasmodium falciparum and Plasmodium vivax N-myristoyltransferases directed by ligand efficiency dependent lipophilicity (LELP)” (J Med Chem, 2014)

What was measured:
[1] = tested on: Plasmodium falciparum; test: Antimicrobial activity against blood-stage Plasmodium falciparum 3D7 assessed as inhibition of [3H]hypoxanthine incorporation after 48 hrs by liquid scintillation counting; type: functional, organism-based
[2] = tested on: Plasmodium falciparum; test: Antimicrobial activity against blood-stage Plasmodium falciparum NF54 assessed as inhibition of [3H]hypoxanthine incorporation after 48 hrs by liquid scintillation counting; type: functional, organism-based
Summary of the method: (§1)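 Modified Desjardins method. Drug was serially diluted 2-fold, and infected blood was added at 0.3% parasitemia and 2.5% hematocrit. Uninfected blood and drug-free wells served as controls. Plates were held at 37 °C under 93% N2, 4% CO2, 3% O2. After 48 h, [3H]hypoxanthine (0.5 μCi/well) was added for a further 24 h, then cells were harvested and scintillation counted. Counts were taken as % of untreated controls, with IC50 by logit regression.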

[3] = tested on: Plasmodium falciparum; test: Antimicrobial activity against blood-stage Plasmodium falciparum K1 assessed as inhibition of [3H]hypoxanthine incorporation after 48 hrs by liquid scintillation counting; type: functional, organism-based; summary of the method: as §1
[4] = tested on: Plasmodium falciparum; test: Antimicrobial activity against blood-stage Plasmodium falciparum Dd2 assessed as inhibition of [3H]hypoxanthine incorporation after 48 hrs by liquid scintillation counting; type: functional; summary of the method: as §1
[5] = tested on: Plasmodium berghei; test: Antimicrobial activity against Plasmodium berghei sporozoites infected in 12 hrs compound pretreated human HepG2 cells assessed as reduction in viability of exoerythrocytic forms measured after 48 hrs of incubation by luciferase bioluminescence assay; type: functional, organism-based
Summary of the method: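 HepG2-A16-CD81EGFP cells expressing GFP-CD81 were grown in DMEM with 10% FCS, glutamine and penicillin/streptomycin at 37 °C, 5% CO2. They were seeded at 3000 cells/well 24 h before infection. Cells were pretreated 12 h with a 12-point dilution series, then infected with luciferase-expressing P. berghei sporozoites (1000/well). Exoerythrocytic form viability was read by bioluminescence after 48 h. EC50 came from a four-parameter variable-slope fit, mean of two determinations.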

[6] = Inhibition of human N-myristoyltransferase using H-Gly-Ser-Asn-Lys-Ser-Lys-Pro-Lys-NH2 as substrate by CPM fluorescence assay
Summary of the method: (§2)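 IC50 values (mean of two or more determinations) were converted to Ki by Cheng–Prusoff using substrate concentration and Km. For PfNMT, Km was 3.64 μM and substrate was 4.00 μM. The human enzyme values refer to HsNMT1.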

[7] = target: T1, Glycylpeptide N-tetradecanoyltransferase (Plasmodium falciparum (isolate 3D7), UniProt Q8ILW6); test: Inhibition of Plasmodium falciparum N-myristoyltransferase by CPM fluorescence assay; summary of the method: as §2
T1 sequence (Q8ILW6 whole entry): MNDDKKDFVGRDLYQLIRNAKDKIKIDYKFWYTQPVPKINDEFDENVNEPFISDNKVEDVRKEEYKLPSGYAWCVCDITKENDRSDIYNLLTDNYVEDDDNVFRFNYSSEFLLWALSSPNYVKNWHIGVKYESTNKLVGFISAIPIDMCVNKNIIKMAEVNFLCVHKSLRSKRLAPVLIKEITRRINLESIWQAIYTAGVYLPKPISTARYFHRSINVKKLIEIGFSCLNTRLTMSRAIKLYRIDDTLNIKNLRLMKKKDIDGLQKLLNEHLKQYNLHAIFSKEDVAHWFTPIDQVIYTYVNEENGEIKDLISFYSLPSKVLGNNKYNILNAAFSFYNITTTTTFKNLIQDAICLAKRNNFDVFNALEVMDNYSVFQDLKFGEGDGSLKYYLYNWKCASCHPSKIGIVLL

[8] = Inhibition of Plasmodium vivax N-myristoyltransferase by CPM fluorescence assay; summary of the method: as §2
[9] = tested on: Plasmodium falciparum; test: Antimicrobial activity against late stage trophozoite form of Plasmodium falciparum 3D7 infected in RBCs after 48 hrs by SYBR green viability assay; type: functional, organism-based; conditions: 3D7, 96 h, in the assay text read “after 96 hrs” for “after 48 hrs”
Summary of the method: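 Synchronous 3D7 late trophozoites (33–36 h) were used at 0.1–0.2% parasitemia and 2% hematocrit in washed, buffy-coat-free RBCs, in RPMI 1640 with Albumax, gentamycin and L-glutamine. Seven dilutions from 10.0 to 0.014 μM were run in duplicate at 37 °C under 5% CO2, 5% O2, 90% N2. Drug was replaced at 48 h and incubation continued to 96 h. Read-out was SYBR Green I in saponin/Triton lysis buffer, then fluorescence converted to % growth.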

[10] = Cytotoxicity against human HepG2 cells after 72 hrs by MTS assay; type: cell-based; conditions: read-out: LD50
Summary of the method: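 HepG2 cells grown in DMEM with 10% FBS and penicillin/streptomycin, 37 °C, 5% CO2, seeded at 5000 cells/well. Seven-point dilution series in medium from a 50 mM DMSO stock; DMSO/medium and puromycin control wells. Incubated 72 h, then MTS/PMS added for 4 h and read at 490 nm. LD50 by nonlinear regression, mean of six determinations.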

[11] = Aqueous solubility of the compound; type: physicochemical
[12] = Selectivity ratio of Ki for human N-myristoyltransferase to Ki for Plasmodium falciparum N-myristoyltransferase
[13] = Selectivity ratio of Ki for human N-myristoyltransferase to Ki for Plasmodium vivax N-myristoyltransferase
[14] = tested on: Plasmodium falciparum; test: Ratio of EC50 for blood-stage Plasmodium falciparum Dd2 to EC50 for blood-stage Plasmodium falciparum NF54; type: functional
[15] = Selectivity ratio of LD50 for human HepG2 cells to EC50 for blood-stage Plasmodium falciparum 3D7; type: ADME, cell-based; conditions: read-out: Ratio LD50/EC50
[16] = Selectivity ratio of LD50 for human HepG2 cells to EC50 for blood-stage Plasmodium falciparum NF54; type: ADME, cell-based; conditions: read-out: Ratio LD50/EC50
[17] = Selectivity ratio of LD50 for human HepG2 cells to EC50 for blood-stage Plasmodium falciparum K1; type: ADME, cell-based; conditions: read-out: Ratio LD50/EC50
[18] = Selectivity ratio of LD50 for human HepG2 cells to EC50 for blood-stage Plasmodium falciparum Dd2; type: ADME, cell-based; conditions: read-out: Ratio LD50/EC50

| Structure (SMILES) | Ki [6] | Ki [7] | Ki [8] | EC50 [9] | also measured |
| --- | --- | --- | --- | --- | --- |
| CCN(CC)CCCC(C)Nc1ccnc2cc(Cl)ccc12 (configuration not stated) [CHLOROQUINE] | – | – | – | – | EC50 [1]: 6 nM; EC50 [2]: 13 nM; EC50 [3]: 255 nM; EC50 [4]: 328 nM; EC50 [5]: > 10000 nM |
| c1ccc(Cc2noc(-c3sc4ccccc4c3OC3CCNCC3)n2)cc1 | 788 nM | 71 nM | 16 nM | 2300 nM | – |
| c1ccc(CCc2noc(-c3sc4ccccc4c3OC3CCNCC3)n2)cc1 | 1540 nM | 247 nM | 57 nM | 3790 nM | – |
| COc1cccc(Cc2noc(-c3sc4ccccc4c3OC3CCNCC3)n2)c1 | 192 nM | 51 nM | 8 nM | 1450 nM | – |
| Cc1nn(C)c(C)c1Cc1nnc(-c2sc3ccccc3c2OC2CCNCC2)o1 | 60 nM | 8 nM | 2 nM | 302 nM | IC50 [7]: 17 nM; EC50 [1]: 302 nM; EC50 [2]: 232 nM; EC50 [3]: 339 nM; EC50 [4]: 916 nM; EC50 [5]: 372 nM; CC50 at 72 h [10]: 12300 nM; solubility [11]: > 8 mM; Ratio Ki [12]: 8; Ratio Ki [13]: 30; Ratio EC50 [14]: <4; selectivity ratio [15]: ≤ 40; selectivity ratio [16]: ≤ 40; selectivity ratio [17]: ≤ 40; selectivity ratio [18]: 14 |
| c1ccc(Cc2nc(-c3sc4ccccc4c3OC3CCNCC3)no2)cc1 | 1190 nM | 120 nM | 13 nM | – | – |
| c1ccc(Cc2nnc(-c3sc4ccccc4c3OC3CCNCC3)o2)cc1 | 1370 nM | 77 nM | 39 nM | 9500 nM | – |
| Cc1n[nH]c(C)c1Cc1nnc(-c2sc3ccccc3c2OC2CCNCC2)o1 | 1540 nM | 55 nM | 75 nM | 2010 nM | Ratio Ki [12]: 30 |
| FC(F)(c1ccccc1)c1nnc(-c2sc3ccccc3c2OC2CCNCC2)o1 | 2770 nM | 391 nM | 182 nM | – | – |
| CC(C)(c1ccccc1)c1nnc(-c2sc3ccccc3c2OC2CCNCC2)o1 | 1550 nM | 152 nM | 32 nM | – | – |
| Cc1nn(C)c(C)c1CCc1nnc(-c2sc3ccccc3c2OC2CCNCC2)o1 | 824 nM | 124 nM | 32 nM | – | – |
| COc1cc(Cc2nc(-c3sc4ccccc4c3OC3CCNCC3)no2)cc(OC)c1 | 50 nM | 15 nM | 8 nM | 3500 nM | – |
| c1ccc(Cc2n[nH]c(-c3sc4ccccc4c3OC3CCNCC3)n2)cc1 | 893 nM | 270 nM | 71 nM | – | – |
| O=C(NCCOc1ccccc1)c1sc2ccccc2c1OC1CCNCC1 | > 100000 nM | > 10000 nM | 2210 nM | – | – |
| O=C(NCCCc1ccccc1)c1sc2ccccc2c1OC1CCNCC1 | > 100000 nM | > 10000 nM | 2530 nM | – | – |
| Cc1noc(C)c1CCc1nnc(-c2sc3ccccc3c2OC2CCNCC2)o1 | 709 nM | 186 nM | 47 nM | – | – |
| OC(c1ccccc1)c1nnc(-c2sc3ccccc3c2OC2CCNCC2)o1 (racemic) | 2450 nM | 125 nM | 35 nM | 7340 nM | – |

| Structure (SMILES) | Ki [6] | Ki [7] | Ki [8] | EC50 [9] | also measured |
| --- | --- | --- | --- | --- | --- |
| COc1cccc(Cc2nnc(-c3sc4ccccc4c3OC3CCNCC3)o2)c1 | 428 nM | 33 nM | 18 nM | 5500 nM | Ratio Ki [12]: 13; Ratio Ki [13]: 24 |
| COc1cc(Cc2noc(-c3sc4ccccc4c3OC3CCNCC3)n2)cc(OC)c1 | 207 nM | 15 nM | 5 nM | 2490 nM | – |
| COc1cc(CCOC(=O)c2sc3ccccc3c2OC2CCNCC2)cc(OC)c1 | 31 nM | 26 nM | 9 nM | 1410 nM | – |
| COC(c1ccccc1)c1nnc(-c2sc3ccccc3c2OC2CCNCC2)o1 (racemic) | 3950 nM | 212 nM | 81 nM | – | – |
| COc1cccc(Cc2nc(-c3sc4ccccc4c3OC3CCNCC3)no2)c1 | 100 nM | 50 nM | 6 nM | 3260 nM | – |
| O=C(NCCc1ccccc1)c1sc2ccccc2c1OC1CCNCC1 | > 100000 nM | > 10000 nM | 3780 nM | – | – |
| COc1cccc(CCOC(=O)c2sc3ccccc3c2OC2CCNCC2)c1 | 2200 nM | 120 nM | 59 nM | 4200 nM | – |
| c1ccc(C2(c3nnc(-c4sc5ccccc5c4OC4CCNCC4)o3)CC2)cc1 | 976 nM | 98 nM | 34 nM | – | – |
| O=C(OCCc1ccccc1)c1sc2ccccc2c1OC1CCNCC1 | 10400 nM | 677 nM | 72 nM | 5600 nM | – |
| Cc1n[nH]c(C)c1CCc1nnc(-c2sc3ccccc3c2OC2CCNCC2)o1 | 2250 nM | 226 nM | – | – | – |
| Clc1cccc(Cc2noc(-c3sc4ccccc4c3OC3CCNCC3)n2)c1 | 871 nM | 163 nM | 58 nM | 1210 nM | – |
| Cc1noc(C)c1Cc1nnc(-c2sc3ccccc3c2OC2CCNCC2)o1 | 1050 nM | 113 nM | 38 nM | 5020 nM | Ratio Ki [12]: 8 |
| O=C(OCCOc1ccccc1)c1sc2ccccc2c1OC1CCNCC1 | 1870 nM | 1130 nM | 123 nM | – | – |
| O=C1C(O)=C([C@H]2CC[C@H](c3ccc(Cl)cc3)CC2)C(=O)c2ccccc21 [ATOVAQUONE] | – | – | – | – | EC50 [5]: 0.5 nM; CC50 at 72 h [10]: > 10000 nM |
| c1ccc(C(c2ccccc2)c2nnc(-c3sc4ccccc4c3OC3CCNCC3)o2)cc1 | 1920 nM | 465 nM | 142 nM | – | – |
| O=C(OCCCc1ccccc1)c1sc2ccccc2c1OC1CCNCC1 | 1160 nM | 3970 nM | 66 nM | – | – |
| CC(c1ccccc1)c1nnc(-c2sc3ccccc3c2OC2CCNCC2)o1 (racemic) | 2070 nM | 334 nM | 77 nM | – | – |
